For series [1], the system named is A549. The series is described as follows: Effect on NF-kappaB activation in 100 ng/ml IL-1beta, TNF-alpha and IFN-gamma-stimulated human A549 cells assessed as degradation of inhibitory subunit IkappaB at 50 ug/ml by Western blot analysis. Type of series: functional, cell-based. In outline:
(§1)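 A549 cells (2 × 10⁶/dish) starved 24 h, then exposed to cytokine mix (100 ng/ml each) ± rifampin 50 μg/ml, or rifampin alone; lysates taken over time (30 min to 3 h), 20–30 μg protein immunoblotted for IκB, ECL detection, densitometry; three experiments.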
On the technique in general: A western blot detects proteins with antibodies after separation by electrophoresis.

Series [2] concerns A549. Description: Induction of iNOS expression in human A549 cells at 25 to 50 ug/ml by Western blot analysis. Type of series: functional, cell-based.
Series [3] deals with A549. The series is described as follows: Effect on PPARgamma expression in human A549 cells assessed as decrease in PPARgamma expression normalized to beta-actin expression level at 50 ug/ml by Western blot analysis. Type of series: functional, cell-based. In outline: (§2)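 A549 cells starved 24 h, then 24 h with medium, cytokine mix (100 ng/ml each), or mix plus graded rifampin; whole-cell extracts immunoblotted with mouse anti-PPARγ, signal normalized to β-actin by densitometry; five experiments, mean ± SEM, unpaired t test.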

The subject of series [4] is A549. Description: Effect on STAT-1 phosphorylation in human A549 cells assessed as increase in IL1-beta, TNF-alpha and IFN-gamma-induced phosphorylation at 50 ug/ml after 15 to 30 mins by Western immunoblotting analysis. Type of series: functional, cell-based. In short, it runs like this: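 A549 cells starved 24 h in serum- and antibiotic-free medium, treated with cytokine mix (IL-1β, TNF-α, IFN-γ) ± rifampin; total lysates immunoblotted (10% SDS-PAGE, PVDF) with rabbit anti-phospho-STAT-1; ECL detection with densitometry.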

Series [5] is described as follows: Cmax in serum of human patient undergoing fibre-optic bronchoscopy at 600 mg, po administered as single dose. The class given is ADME, organism-based. The arrangement: dose 600 mg, route oral.
Series [6] deals with A549. The series is described as follows: Effect on NF-kappaB activation in 100 ng/ml IL-1beta, TNF-alpha and IFN-gamma-stimulated human A549 cells assessed as degradation of inhibitory subunit IkappaB measured upto 3 hrs at 50 ug/ml by Western blot analysis. The class given is functional, cell-based. In outline: as §1
Series [7] deals with A549. The series is described as follows: Induction of NF-kappaB activation in human A549 cells assessed as fold increase in NF-kappaB/DNA binding at 50 ug/ml by electrophoretic mobility shift assay. Type of series: functional, cell-based. In short, it runs like this: (§3)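 Nuclear extracts from A549 cells 2 h after cytokine mix (IL-1β, TNF-α, IFN-γ) ± rifampin 50 μg/ml; 2 μl extract bound to biotin-labeled NF-κB consensus probe, 5% native PAGE in TBE, streptavidin-HRP chemiluminescence; specificity checked with cold NF-κB oligonucleotide.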
(In general: In EMSA bound probe runs differently from free probe, usually more slowly.)

The test system of a further series is HT-29. Description: Effect on iNOS expression in human HT-29 cells assessed as increase in 100 ng/ml IL1-beta, TNF-alpha and IFN-gamma-stimulated iNOS […] expression normalized to beta-actin expression level at 10 to 50 ug/ml after 24 hrs by Western blot analysis. Type of series: functional, cell-based.
For series [8], the system named is A549. The series is described as follows: Effect on JNK phosphorylation in human A549 cells assessed as increase in IL1-beta, TNF-alpha and IFN-gamma-induced phosphorylation at 50 ug/ml after 15 to 30 mins by Western immunoblotting analysis. Type of series: functional, cell-based. In short, it runs like this:
(§4)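 A549 cells serum/antibiotic-starved 24 h, then given cytokine mix (IL-1β, TNF-α, IFN-γ) with or without rifampin (50 μg/ml); total lysates at 15, 30, 60 min; 20–30 μg protein on 10% SDS-PAGE, immunoblotted for phospho-ERK1/2, phospho-JNK, phospho-p38 and total forms; ECL detection, densitometry.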

For series [9], the system named is A549. The series is described as follows: Effect on iNOS expression in human A549 cells assessed as fold increase in 100 ng/ml IL1-beta, TNF-alpha and IFN-gamma-stimulated iNOS mRNA expression at 10 ug/ml after 19 hrs by TaqMan real-time RT-PCR relative to control. Type of series: functional. In short, it runs like this: (§5)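 A549 cells starved 24 h, then 19 h with cytokine mix (100 ng/ml each) ± rifampin 10 or 50 μg/ml (DMSO stock diluted ≥1:1,000); 2 μg total RNA reverse transcribed (random hexamers), iNOS by TaqMan real-time RT-PCR normalized to β-actin; medium-only control set to 1; four experiments, mean ± SEM.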

In series [10] the test system is A549. The series is described as follows: Effect on iNOS expression in human A549 cells assessed as fold increase in 100 ng/ml IL1-beta, TNF-alpha and IFN-gamma-stimulated iNOS mRNA expression at 50 ug/ml after 19 hrs by TaqMan real-time RT-PCR relative to control. Type of series: functional. In outline:
as §5
In general terms: Real-time PCR tracks product formation cycle by cycle.

Series [11] has as its system A549. Description: Induction of iNOS expression in human A549 cells at 25 to 50 ug/ml by Western blot analysis in presence of IFN-gamma. Type of series: functional, cell-based. In outline: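 A549 cells starved 24 h, then given rifampin with IFN-γ, each agent alone, or cytokine mix; total cell extracts prepared 20 h after stimulation and immunoblotted with rabbit anti-iNOS, ECL detection.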

The subject of a further series is DLD-1. Description: Effect on iNOS expression in human DLD1 cells assessed as increase in 100 ng/ml IL1-beta, TNF-alpha and IFN-gamma-stimulated iNOS […] expression normalized to beta-actin expression level at 10 to 50 ug/ml after 24 hrs by Western blot analysis. The class given is functional, cell-based.
Series [12] has as its system A549. Description: Effect on p38 phosphorylation in human A549 cells assessed as increase in IL1-beta, TNF-alpha and IFN-gamma-induced phosphorylation at 50 ug/ml after 15 to 30 mins by Western immunoblotting analysis. The class given is functional, cell-based. In outline: as §4
Series [13] deals with A549. The series is described as follows: Reduction in PPARgamma expression in human A549 cells assessed as increase in 100 ng/ml IL1-beta, TNF-alpha and IFN-gamma-induced PPARgamma down regulation normalized to beta-actin expression level at 50 ug/ml by Western blot analysis. Type of series: functional, cell-based. In short, it runs like this:
as §2

Series [14] has as its system A549. The series is described as follows: Effect on ERK1/2 phosphorylation in human A549 cells assessed as increase in IL1-beta, TNF-alpha and IFN-gamma-induced phosphorylation at 50 ug/ml after 15 to 30 mins by Western immunoblotting analysis. The class given is functional, cell-based. In outline: as §4
The target of series [15] is Nitric oxide synthase, inducible (Homo sapiens) (UniProt P35228). Description: Effect on iNOS in human A549 cells assessed as increase in iNOS mRNA expression at 50 ug/ml after 19 hrs by TaqMan real-time RT-PCR relative to control. Type of series: cell-based. In short, it runs like this:
as §5

Series [16] has as its system A549. The series is described as follows: Effect on NF-kappaB activation in human A549 cells assessed as degradation of inhibitory subunit IkappaB after 30 mins at 50 ug/ml by Western blot analysis. Type of series: functional, cell-based. In outline: as §1
Series [17] has as its system A549. Description: Induction of NF-kappaB activation in IL1-beta, TNF-alpha and IFN-gamma-stimulated human A549 cells assessed as fold increase in NF-kappaB/DNA binding at 50 ug/ml by electrophoretic mobility shift assay. The class given is functional. In short, it runs like this: as §3

The source made the active and inactive calls. No cut-off for these calls is given here.

Nitric oxide synthase, inducible (Homo sapiens), sequence (P35228 whole entry): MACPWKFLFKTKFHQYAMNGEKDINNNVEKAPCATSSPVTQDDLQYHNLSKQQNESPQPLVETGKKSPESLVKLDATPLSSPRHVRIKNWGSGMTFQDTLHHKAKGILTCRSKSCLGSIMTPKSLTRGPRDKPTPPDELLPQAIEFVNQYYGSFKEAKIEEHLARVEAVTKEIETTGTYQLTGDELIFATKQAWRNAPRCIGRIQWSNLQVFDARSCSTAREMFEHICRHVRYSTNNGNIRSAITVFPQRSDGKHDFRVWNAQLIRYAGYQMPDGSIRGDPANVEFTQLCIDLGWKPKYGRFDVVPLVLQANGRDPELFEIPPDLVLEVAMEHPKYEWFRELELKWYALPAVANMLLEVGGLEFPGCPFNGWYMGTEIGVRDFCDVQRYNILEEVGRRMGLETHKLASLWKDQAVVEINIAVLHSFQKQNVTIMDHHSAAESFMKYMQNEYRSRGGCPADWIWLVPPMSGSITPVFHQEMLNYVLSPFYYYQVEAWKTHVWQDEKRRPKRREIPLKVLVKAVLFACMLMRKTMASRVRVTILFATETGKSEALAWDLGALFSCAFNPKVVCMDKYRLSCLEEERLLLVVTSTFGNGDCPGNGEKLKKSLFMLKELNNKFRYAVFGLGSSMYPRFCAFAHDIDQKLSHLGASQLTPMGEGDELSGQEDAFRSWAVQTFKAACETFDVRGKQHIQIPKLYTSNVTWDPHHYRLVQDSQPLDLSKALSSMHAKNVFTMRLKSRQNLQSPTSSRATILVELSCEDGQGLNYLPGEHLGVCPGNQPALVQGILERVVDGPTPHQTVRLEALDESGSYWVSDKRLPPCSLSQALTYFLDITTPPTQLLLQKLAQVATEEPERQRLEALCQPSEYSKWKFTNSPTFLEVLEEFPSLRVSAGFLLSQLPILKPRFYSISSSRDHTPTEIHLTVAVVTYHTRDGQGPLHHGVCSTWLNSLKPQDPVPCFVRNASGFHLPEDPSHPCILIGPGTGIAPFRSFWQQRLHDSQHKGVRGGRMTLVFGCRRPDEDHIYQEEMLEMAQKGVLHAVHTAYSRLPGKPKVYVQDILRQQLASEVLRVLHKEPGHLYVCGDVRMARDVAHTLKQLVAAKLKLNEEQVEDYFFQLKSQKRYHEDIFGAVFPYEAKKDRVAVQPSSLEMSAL

As to `CO[C@H]1/C=C/O[C@@]2(C)Oc3c(C)c(O)c4c(O)c(c(/C=N/N5CCN(C)CC5)c(O)c4c3C2=O)NC(=O)/C(C)=C\C=C\[C@H](C)[C@H](O)[C@@H](C)[C@@H](O)[C@@H](C)[C@H](OC(C)=O)[C@@H]1C` [RIFAMPIN], the result in the series on A549 [1], in the series on A549 [6], in the series on A549 [7], in the series on A549 [11], in the series on A549 [13] and with A549 [16] was Active. Moreover, the result in the series on A549 [2], in the series on A549 [3], in the series on A549 [4], in the series with A549 [8], in the series on DLD-1 and with A549 [12] was inactive. For the same molecule, the outcome (in the series on A549 [14]; in series [15]) was inactive. In series [5], the highest concentration (Cmax) (as a rule, the highest concentration seen after dosing) came to 15000 ng/mL. The Activity result in the series on HT-29 was “Dose-dependent effect”. The “fold change (FC)” value with A549 [9] is given as 1.9; in the series on A549 [10], 4; in the series with A549 [17], 2.1.
